From PubChem
Hits are enriched below; roughly 0.6% of the tested compounds scored in any of these assays.
TNAP inh no acc = TNAP (human) inhibition, acceptor-free conditions. inhibition, % at 20 µM. 0.26% of 200,000 active. P05186. purified TNAP, CDP-star luminescence, 30 min;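 active = tissue-nonspecific alkaline phosphatase inhibition above about 50% at 20 µM in the single-dose screen, limit read from the data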
Rad51 HR inh = blocks human Rad51 in homologous recombination; inhibition, % at 10 µM; AID 1385; Q06609; 0.085% of 200,000 active; hRad51 DNA strand exchange, fluorescence dequenching;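 active = inhibition above 40% at the single screening dose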
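Material: hRad51 filaments on single-stranded DNA; Reagent: Donor/quencher-labelled 47-bp dsDNA substrate; Compound: 10 µM final, single point; Schedule: 37 °C 15-min filament assembly, 30-min compound preincubation, 15-min exchange; Technique: FRET fluorescence, excitation 485 nm, emission 520 nm; Benchmarks: control wells and blank wells on each plate.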
TNAP act hiacc = TNAP (human) activation, high acceptor | purified TNAP, CDP-star luminescence, 1 M DEA, 30 min; stronger effect = higher value; 0 = EDTA background, 1 = DMSO-only activity | activation factor at 20 µM | 200,000 tested, under 10 active | AID 1136;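 active = activation factor at least 2 at 20 µM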
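system = human TNAP | amount = enzyme diluted 1/800 final | reagent = 100 µM CDP-star substrate | signal = luminescent substrate turnover signal | dosing = one dose, 20 µM | benchmarks = EDTA negative control, DMSO positive control | measure = activation factor | timing = 30 min reaction, room temperature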
PMI act = increases human mannose-6-phosphate isomerase activity | P34949 | purified human PMI, coupled resazurin fluorescence, 20 min; stronger effect = higher value; 1 = vehicle control, 0 substrate-free wells | activation factor at 20 µM | 0.005% of 190,000 active | AID 1214;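 active = activation factor of 2 or more at 20 µM, relative to plate controls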
Target sequence (P34949 whole entry, looked up): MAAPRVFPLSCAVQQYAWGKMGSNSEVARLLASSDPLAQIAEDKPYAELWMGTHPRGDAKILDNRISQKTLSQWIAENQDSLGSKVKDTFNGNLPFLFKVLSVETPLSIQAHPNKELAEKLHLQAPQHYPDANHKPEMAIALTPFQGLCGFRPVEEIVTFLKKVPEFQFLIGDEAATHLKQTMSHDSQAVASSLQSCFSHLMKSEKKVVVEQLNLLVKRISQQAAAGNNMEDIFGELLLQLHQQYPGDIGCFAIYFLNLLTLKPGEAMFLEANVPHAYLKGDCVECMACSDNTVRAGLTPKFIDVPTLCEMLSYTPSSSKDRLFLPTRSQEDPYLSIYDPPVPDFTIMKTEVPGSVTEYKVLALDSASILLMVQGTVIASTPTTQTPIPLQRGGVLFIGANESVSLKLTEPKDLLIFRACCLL
PMI act hi M6P = PMI (human) activation, high substrate; P34949; coupled PMI enzyme assay, resazurin fluorescence, 20 min; stronger effect = higher value; 1 = untreated enzyme, 0 = substrate-free blank; activation factor at 20 µM; 0.34% of 190,000 active;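 active = activation factor of 2 or more at 20 µM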
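Technique: Diaphorase-driven resazurin-to-resorufin fluorescence, excitation 544, emission 590 nm | Assay system: Human PMI in coupled enzyme assay | Times: Enzyme reaction with compound 20 min at room temperature | Medium: HEPES-buffered pH 7.4 with magnesium and detergent | Reagent: Mannose-6-phosphate 1.0 mM (near-saturating) plus 0.22 mM NADP+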
TNAP inh hiacc = TNAP (human) inhibition, high acceptor; P05186; AID 1135; 0.03% of 200,000 active; inhibition, % at 20 µM; purified TNAP, CDP-star luminescence, 1 M DEA;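 active = over 50% inhibition of tissue-nonspecific alkaline phosphatase at 20 µM in the single-dose screen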
Numbers stand for hits; – = inactive; · = not tested or not shown.

SMILES	TNAP inh no acc	Rad51 HR inh	TNAP act hiacc	PMI act	PMI act hi M6P	TNAP inh hiacc
CC(=O)c1cc(NC(=O)c2ccccc2)c(=O)oc1C	–	–	–	–	2.1	–
O=C(NCc1ccc(F)cc1)c1cc(S(=O)(=O)N2CCOCC2)ccc1F	–	–	–	–	–	–
Cc1ccc(-c2cc(C(=O)N/N=C/c3ccco3)n[nH]2)s1	68	–	–	–	–	–
CC(C)(C)C1CCC2(CC1)NC(=S)N(c1ccccc1)N2 (stereo not drawn)	–	–	–	–	2.8	–
O=C(O)CCCCCn1c(SCC(=O)N2CCCC2)nc2ccsc2c1=O	–	–	–	–	–	–
O=C(c1ccc(Cl)cc1)[C@@H]1[C@@H]2C(=O)N(c3ccccc3)C(=O)[C@@H]2C2c3ccccc3C=NN21 (stereo partly drawn)	–	–	–	–	–	–
O=[N+]([O-])c1ccc(N/N=C/c2cccc(O)c2O)c(S(=O)(=O)N2CCOCC2)c1	78.9	–	–	–	–	–
CC(=O)c1cc(NC(=O)c2ccc(C)cc2)c(=O)oc1C	–	–	–	–	–	–
NS(=O)(=O)c1ccc(CNC(=O)/C=C/c2ccccc2[N+](=O)[O-])cc1	62.1	–	–	–	–	–
Cc1ccc(N2C(=O)[C@@H]3[C@H](C2=O)[C@H]2C=C(C(=O)c4ccccc4)C=CN2[C@@H]3C(=O)c2ccc(Cl)cc2)cc1	–	–	–	–	2.1	–
CCc1ccc(-c2cc(C(=O)N/N=C/c3ccco3)[nH]n2)cc1	51	–	–	–	–	–
O=C(NC1CCCC1)C1CCC(=O)N1C1CCCCC1 (stereo not drawn)	–	45	–	–	–	–
O=[N+]([O-])c1ccc(N/N=C/c2ccc(O)c(O)c2O)c(S(=O)(=O)N2CCOCC2)c1	–	–	–	–	–	–
COc1ccc(CNC(=O)C2CCCN(c3nccc(C)n3)C2)cc1 (stereo not drawn)	–	–	–	–	–	–
CC(C)N=c1scc(-c2ccco2)n1/N=C/c1ccc(O)c(O)c1	74	–	–	–	–	–
COC(=O)CC1NCCc2cc(OC)c(OC)cc21 (stereo not drawn)	–	–	–	–	–	–
Cc1cc(NC(=O)Cn2cnc3c(nnn3-c3cccc(F)c3)c2=O)no1	–	–	–	–	–	–
Cc1ccc(Nc2nc(-c3ccccc3)c(CC(=O)O)s2)cc1	–	–	–	–	–	–
CCO/C=C1/C(=O)N(C(C)=O)c2ccccc21	–	–	–	–	2.6	–
O=C1Nc2ccccc2/C1=N\N=C\c1ccc(O)c(O)c1	·	–	·	·	·	·
O=C(CN1CCN(CCN2C(=O)c3cccc4cccc(c34)C2=O)CC1)c1ccc(Cl)cc1	–	–	–	–	2.6	–
O=C(O)CNC(=O)c1cccc(C(F)(F)F)c1	–	–	–	–	–	–
Cc1n[nH]c(C)c1S(=O)(=O)N1CCN(c2ccccn2)CC1	59	–	–	–	–	–
Cc1cc(NN)nc(NS(=O)(=O)c2ccccc2)n1	50	–	–	–	–	–
CC(C)CCNC(=O)CNC(=S)N(CCCN1CCOCC1)Cc1cccs1	–	–	–	–	–	–
SMILES	TNAP inh no acc	Rad51 HR inh	TNAP act hiacc	PMI act	PMI act hi M6P	TNAP inh hiacc
COC(=O)CC1c2cc(OC)c(OC)cc2CC(=O)c2cc(OC)c(OC)cc21 (stereo not drawn)	–	–	–	–	2	–
O=C(O)Cc1sc(Nc2ccccc2)nc1-c1ccc(Cl)cc1	–	–	–	–	2.5	–
CC1(C)CC(NC(=O)CC2CCCCC2)CC(C)(C)N1	–	–	–	–	–	–
CCOC(=O)Cn1c(S(=O)(=O)Cc2ccccc2)nc2ccccc21	–	–	–	–	–	–
O=[N+]([O-])c1ccc(O)c(/C=N/Nc2ccccc2Cl)c1	–	–	–	–	2.2	–
Cc1ccc(C)c(NC(=O)CCC(=O)N/N=C/c2cc([N+](=O)[O-])ccc2O)c1	–	–	–	–	–	–
CCCCN1C(=O)/C(=C/C=C2\SCCN2C)SC1=S	–	·	–	–	–	52.0
CCCCn1c(SCC(=O)c2ccc(O)c(O)c2)nc2ccsc2c1=O	96	–	–	–	–	–
O=C(CCCn1c(SCC(=O)c2ccc(O)c(O)c2)nc2ccccc2c1=O)NCC1CCCO1 (stereo not drawn)	96	–	–	–	–	–
